In ChEMBL document CHEMBL2062515, “Synthesis and evaluation of novel radioligands for positron emission tomography imaging of metabotropic glutamate receptor subtype 1 (mGluR1) in rodent brain” (J Med Chem, 2012):

Key:
Brain [1] = experiment: Biodistribution in mouse brain at 4.8 MBq/140 uL, iv after 15 mins by gamma counting; assay type: ADME, organism-based; settings: in vivo, 0.25 h
How it was run: (§1)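 Mice received the radioligand in saline by tail vein (4.8 MBq/140 μL, 40 pmol). Four mice per time point were killed by cervical dislocation at 1, 5, 15, 30 and 60 min. Tissues were removed quickly and counted in an autogamma counter. Data are decay-corrected % injected dose per gram of wet tissue, mean ± SE, n = 4.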

Mus musculus [2] = experiment: Biodistribution in mouse small intestine at 4.8 MBq/140 uL, iv after 1 min by gamma counting; assay type: ADME, organism-based; settings: in vivo
How it was run: (§2)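 [¹¹C]radioligand in saline (4.8 MBq/140 μL, 40 pmol) injected via tail vein; four mice per time point killed by cervical dislocation at 1, 5, 15, 30, 60 min. Tissues (small intestine including contents) removed, counted in autogamma counter, decay-corrected, expressed as % injected dose per gram wet tissue; mean SE, n = 4.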

Thalamus [3] = experiment: Drug uptake in Sprague-Dawley rat thalamus at 16 MBq administered as bolus infusion after 90 mins by PET analysis; assay type: ADME, organism-based; settings: in vivo, iv, 1.5 h
Kidney [4] = experiment: Biodistribution in mouse kidney at 4.8 MBq/140 uL, iv after 5 mins by gamma counting; assay type: ADME, organism-based; settings: in vivo; how it was run: as §1
Lung [5] = experiment: Biodistribution in mouse lung at 4.8 MBq/140 uL, iv after 1 min by gamma counting; assay type: ADME, organism-based; settings: in vivo; how it was run: as §1
Kidney [6] = experiment: Biodistribution in mouse kidney at 4.8 MBq/140 uL, iv after 1 min by gamma counting; assay type: ADME, organism-based; settings: in vivo; how it was run: as §1
Liver = experiment: Biodistribution in mouse liver at 4.8 MBq/140 uL, iv after 60 mins by gamma counting; assay type: ADME, organism-based; settings: in vivo, 1 h; how it was run: as §1
[7] = Ratio of drug uptake in striatum to pons of Sprague-Dawley rat at 16 MBq administered as bolus infusion; settings: in vivo, iv
Kidney [8] = experiment: Biodistribution in mouse kidney at 4.8 MBq/140 uL, iv after 15 mins by gamma counting; assay type: ADME, organism-based; settings: in vivo, 0.25 h; how it was run: as §1
Mus musculus [9] = experiment: Biodistribution in mouse testis at 4.8 MBq/140 uL, iv after 15 mins by gamma counting; assay type: ADME, organism-based; settings: in vivo, 0.25 h; how it was run: as §2
Spleen [10] = experiment: Biodistribution in mouse spleen at 4.8 MBq/140 uL, iv after 30 mins by gamma counting; assay type: ADME, organism-based; settings: in vivo, 0.5 h; how it was run: as §2
[11] = Metabolic stability in Sprague-Dawley rat brain assessed as compound remaining after 90 mins; assay type: ADME, tissue-based; settings: read-out: Stability
Spleen [12] = experiment: Biodistribution in mouse spleen at 4.8 MBq/140 uL, iv after 60 mins by gamma counting; assay type: ADME, organism-based; settings: in vivo, 1 h; how it was run: as §2
Mus musculus [13] = experiment: Biodistribution in mouse small intestine at 4.8 MBq/140 uL, iv after 5 mins by gamma counting; assay type: ADME, organism-based; settings: in vivo; how it was run: as §2
Lung [14] = experiment: Biodistribution in mouse lung at 4.8 MBq/140 uL, iv after 15 mins by gamma counting; assay type: ADME, organism-based; settings: in vivo, 0.25 h; how it was run: as §1
Muscle tissue [15] = experiment: Biodistribution in mouse muscle at 4.8 MBq/140 uL, iv after 5 mins by gamma counting; assay type: ADME, organism-based; settings: in vivo; how it was run: as §2
Mus musculus [16] = experiment: Biodistribution in mouse small intestine at 4.8 MBq/140 uL, iv after 30 mins by gamma counting; assay type: ADME, organism-based; settings: in vivo, 0.5 h; how it was run: as §2
Striatum = experiment: Drug uptake in Sprague-Dawley rat striatum at 16 MBq administered as bolus infusion after 45 mins by PET analysis; assay type: ADME, organism-based; settings: in vivo, iv, 0.75 h
Thalamus [17] = experiment: Drug uptake in Sprague-Dawley rat thalamus at 17 MBq administered as bolus infusion by PET analysis in presence of JNJ16259685; assay type: ADME, organism-based; settings: in vivo, iv
Blood = experiment: Biodistribution in mouse blood at 4.8 MBq/140 uL, iv after 1 min by gamma counting; assay type: ADME, organism-based; settings: in vivo; how it was run: as §1
Thalamus [18] = experiment: Drug uptake in Sprague-Dawley rat thalamus at 17 MBq administered as bolus infusion by PET analysis in presence of N-[4-[6-(isopropylamino)pyrimidin-4-yl]-1,3-thiazol-2-yl]-4-methoxy-N-methylbenzamide; assay type: ADME, organism-based; settings: in vivo, iv
Brain [19] = experiment: Biodistribution in mouse brain at 4.8 MBq/140 uL, iv after 1 min by gamma counting; assay type: ADME, organism-based; settings: in vivo; how it was run: as §1
Muscle tissue [20] = experiment: Biodistribution in mouse muscle at 4.8 MBq/140 uL, iv after 30 mins by gamma counting; assay type: ADME, organism-based; settings: in vivo, 0.5 h; how it was run: as §1
Thalamus [21] = experiment: Drug uptake in wild type mouse thalamus at 17 MBq, iv up to 60 mins by PET analysis; assay type: ADME, organism-based; settings: in vivo, 1 h
Brain [22] = experiment: Biodistribution in mouse brain at 4.8 MBq/140 uL, iv after 60 mins by gamma counting; assay type: ADME, organism-based; settings: in vivo, 1 h; how it was run: as §1
Mus musculus [23] = experiment: Biodistribution in mouse small intestine at 4.8 MBq/140 uL, iv after 60 mins by gamma counting; assay type: ADME, organism-based; settings: in vivo, 1 h; how it was run: as §2

`CC(C)Nc1cc(-c2csc(N(C)C(=O)c3ccc(O[11CH3])cc3)n2)ncn1` gave a Drug uptake (Brain [1]) of 3.14 % ID/g, a Drug uptake (Mus musculus [2]) of 3.65 % ID/g and a Drug uptake (Thalamus [3]) of 80%. The Drug uptake (Kidney [4]) was 5.64 % ID/g, the Drug uptake (Lung [5]) was 5.17 % ID/g and the Drug uptake (Kidney [6]) was 8.67 % ID/g. For the same compound, the Drug uptake (Liver) was 3.97 % ID/g, the Ratio [7] was 4.32 and the Drug uptake (Kidney [8]) was 3.78 % ID/g. For the same compound, the Drug uptake (Mus musculus [9]) was 0.54 % ID/g, the Drug uptake (Spleen [10]) was 2.14 % ID/g and the remaining at 1.5 h [11] was over 80%. The Drug uptake (Spleen [12]) was 2.36 % ID/g, the Drug uptake (Mus musculus [13]) was 4.55 % ID/g and the Drug uptake (Lung [14]) was 1.91 % ID/g. For the same compound, the Drug uptake (Muscle tissue [15]) was 1.22 % ID/g, the Drug uptake (Mus musculus [16]) was 4.07 % ID/g and the Drug uptake (Striatum) was “Active”. For the same compound, the Drug uptake (Thalamus [17]) was “Not Active”, the Drug uptake (Blood) was 3.79 % ID/g and the Drug uptake (Thalamus [18]) was “Not Active”. The Drug uptake (Brain [19]) was 3.1 % ID/g, the Drug uptake (Muscle tissue [20]) was 0.64 % ID/g and the Drug uptake (Thalamus [21]) was “Active”. It also gave a Drug uptake (Brain [22]) of 1.85 % ID/g and a Drug uptake (Mus musculus [23]) of 3.97 % ID/g.
